Assay outcomes as filed in PubChem.
NPY2 pot ag = potentiates or activates human NPY-Y2 receptor. P49146. cells expressing NPY-Y2, potentiator/agonist read-out. activation, % at 3.6 µM. 0.45% of 220,000 active; in the data active = activation above about 27%;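 also: cells stimulated with NPY near EC25 plus isoproterenol at EC100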
Target sequence (P49146 whole entry, looked up): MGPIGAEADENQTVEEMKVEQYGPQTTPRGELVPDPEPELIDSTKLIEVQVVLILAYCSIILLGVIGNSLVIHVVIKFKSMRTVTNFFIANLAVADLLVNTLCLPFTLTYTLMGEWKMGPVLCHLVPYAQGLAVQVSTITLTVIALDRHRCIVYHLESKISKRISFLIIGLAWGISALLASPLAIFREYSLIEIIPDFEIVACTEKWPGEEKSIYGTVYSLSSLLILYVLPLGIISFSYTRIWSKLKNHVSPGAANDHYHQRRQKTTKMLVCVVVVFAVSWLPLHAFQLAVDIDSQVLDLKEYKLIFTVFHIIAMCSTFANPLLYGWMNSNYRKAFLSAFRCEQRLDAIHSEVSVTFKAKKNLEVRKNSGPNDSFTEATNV
NPY Y1 blocker = blocks the human neuropeptide Y Y1 receptor. HEK293-CNG Y1 cells, membrane potential fluorescence; NPY at EC95, then isoproterenol. inhibition, % at 3.6 µM. 1% of 200,000 active. AID 1040;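 active = inhibition above the campaign mean inhibition of all tested compounds plus 3 SD, cut at about 20% in these data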
Target sequence (P25929 whole entry, looked up): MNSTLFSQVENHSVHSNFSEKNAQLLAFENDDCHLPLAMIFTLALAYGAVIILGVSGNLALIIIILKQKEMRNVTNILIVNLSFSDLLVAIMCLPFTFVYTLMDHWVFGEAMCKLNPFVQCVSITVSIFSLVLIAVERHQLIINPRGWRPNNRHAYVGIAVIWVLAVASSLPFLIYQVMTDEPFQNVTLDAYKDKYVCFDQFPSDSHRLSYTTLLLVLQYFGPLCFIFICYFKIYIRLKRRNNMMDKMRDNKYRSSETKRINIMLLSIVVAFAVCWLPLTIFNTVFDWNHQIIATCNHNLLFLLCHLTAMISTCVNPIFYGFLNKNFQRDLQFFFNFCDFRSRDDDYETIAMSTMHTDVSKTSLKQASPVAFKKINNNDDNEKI
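Assay system: HEK293 Y1/CNG channel cell line; Doses: single compound dose of 3.6 µM, 0.4% DMSO; Timing: dye 3 h, compound 60 min room temperature, stimulation 45 min; Technique: Membrane-potential fluorescent dye readout; Measure: % inhibition of NPY effect.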
NPY-Y1 PAM-ag = potentiates or activates human NPY-Y1 receptor; NPY-Y1 expressing cells, potentiator/agonist activation; AID 1304; 0.37% of 220,000 active; activation, % at 3.6 µM; in the data active = activation above about 33%, passing the limit was not always enough;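 also: cells stimulated with NPY at EC10 then isoproterenol at EC100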
NPY Y2 blocker = blocks the human neuropeptide Y Y2 receptor. inhibition, % at 2.7 µM. 0.99% of 140,000 active. AID 793. P49146. NPY-Y2 expressing cells, antagonist mode
NPY-Y1 ant conf = confirmation of human neuropeptide Y receptor Y1 antagonists; shares compounds with NPY Y1 blocker; HEK293-CNG NPY-Y1, membrane potential fluorescence, cAMP; NPY challenge against isoproterenol-raised cAMP; inhibition, % at 3.6 µM; 21% of 1,200 active; in the data active = inhibition above about 20%
NPY-Y2 antag ct = counter-screen for NPY-Y1 antagonists: human NPY-Y2 antagonism; HEK293 NPY-Y2 CNG membrane potential fluorescence; cells given NPY, then isoproterenol; shares compounds with NPY Y1 blocker; 28% of 1,200 active; inhibition, % at 3.6 µM
Each line names hits and unclear results; the compound was inactive in the other large screens (follow-up assays come after a bar, where shown). In the library only some 1.8% were active in any assay of this set; here they are far more common. Rule as the data show it, unless noted: active = inhibition above about 17%; inactive = the rest.

Cc1oc(-c2ccc(Cl)cc2)nc1CN1CCC(C(=O)NCCCN2CCOCC2)CC1	NPY Y1 blocker 23.4 | NPY-Y1 ant conf inactive | NPY-Y2 antag ct inactive
CCOc1ccccc1CN1CCN(Cc2cccc3nonc23)CC1CCO (stereo not given)	NPY Y1 blocker 29 (no result: NPY Y2 blocker) | NPY-Y1 ant conf inactive | NPY-Y2 antag ct inactive
CN(C)CCCN1C(=O)C2CCc3[nH]c4ccccc4c3C2C1=O (stereo not given)	none (no result: NPY Y2 blocker)
Cc1ccc2c(c1C)OC(=O)CC2(C)C	none
Cc1cc(C)cc(OCc2nc3ncc(Br)cc3[nH]2)c1	none
CN(C)CCC1Sc2ccccc2Oc2ccccc21 (stereo not given)	NPY Y1 blocker 26.8 | NPY-Y1 ant conf inactive | NPY-Y2 antag ct inactive
CC(Nc1nc(N2CCNCC2)nc2ccccc12)c1ccccc1 (stereo not given)	NPY Y1 blocker 25 (no result: NPY Y2 blocker) | NPY-Y1 ant conf 28 | NPY-Y2 antag ct 35
COc1ccc(N(C)S(=O)(=O)c2ccc(Cl)c(C(=O)NCCc3ccc(Cl)cc3)c2)cc1	NPY Y1 blocker 29 (no result: NPY Y2 blocker) | NPY-Y1 ant conf inactive | NPY-Y2 antag ct inactive
Cc1nn(-c2cccc(Cl)c2)c2nc(-c3ccncc3)cc(C(=O)N3CCOCC3)c12	none (no result: NPY Y2 blocker)
CCCCC(O)(CCCC)C(=O)NN(C(=O)OCC)c1ccccc1	NPY Y1 blocker 34 | NPY-Y1 ant conf inactive | NPY-Y2 antag ct inactive
C=CCOc1ccc(Br)cc1/C=N/O	NPY Y1 blocker 24 | NPY-Y1 ant conf inactive | NPY-Y2 antag ct inactive
O=C(Cc1ccccc1)NNC(=O)Nc1cccc(Cl)c1	none
COc1ccccc1N1CCN(C2CC(=O)N(C)C2=O)CC1 (stereo not given)	none (no result: NPY Y2 blocker)
Cc1cc(C)c(OC2(c3ccccc3)OC(=O)c3ccccc32)c(C)c1 (stereo not given)	NPY Y1 blocker 30.5 | NPY-Y1 ant conf inactive | NPY-Y2 antag ct inactive
CCOC(=O)c1c(NC(=O)C(F)(OC)C(F)(F)F)sc(C(=O)N2CCCCC2)c1C (stereo not given)	NPY Y1 blocker 22 | NPY-Y1 ant conf inactive | NPY-Y2 antag ct inactive
O=C(CCc1nc(-c2cccs2)no1)NCc1ccc(F)cc1Cl	none
CCOc1ccccc1-n1c(SCC(=O)NC(C)CC)nnc1-c1ccoc1C (stereo not given)	none
Cc1[nH]n(-c2ccccc2)c(=O)c1/C=N/O	NPY Y1 blocker 57.6 | NPY-Y1 ant conf inactive | NPY-Y2 antag ct inactive
COc1ccccc1OC(=O)c1cc(Cl)nc2ccccc12	NPY Y1 blocker 20.6 | NPY-Y1 ant conf inactive | NPY-Y2 antag ct 17.1
c1ccc(-n2cc(CN3CCCC(CN4CCCC4)C3)c(-c3ccc4c(c3)OCO4)n2)cc1 (stereo not given)	NPY Y1 blocker 32 (no result: NPY Y2 blocker) | NPY-Y1 ant conf inactive | NPY-Y2 antag ct 27
Cc1ccccc1OCCN(C#N)c1nc(N(C)C)nc(N(C)C)n1	NPY Y1 blocker 28 (no result: NPY Y2 blocker) | NPY-Y1 ant conf inactive | NPY-Y2 antag ct 19
O=S(=O)(c1ccc(Br)cc1)n1c(Cc2ccccc2)nc2ccccc21	NPY Y1 blocker 21 | NPY-Y1 ant conf inactive | NPY-Y2 antag ct inactive
COn1c(=O)c(-c2cccs2)[n+]([O-])c2ccccc21	NPY Y1 blocker 25.0 | NPY-Y1 ant conf inactive | NPY-Y2 antag ct inactive
COc1ccc(CCNC(=S)NCc2ccc(Cl)c(Cl)c2)cc1OC	none (no result: NPY Y2 blocker)
COC(=O)c1ccc(NC(=O)CN2C(=O)C3C4C=CC(C4)C3C2=O)cc1 (stereo not given)	NPY Y1 blocker 22.6 | NPY-Y1 ant conf inactive | NPY-Y2 antag ct inactive
CCOc1ccc(C(C)=O)cc1CSc1nnc(-c2cccs2)n1CC1CCCO1 (stereo not given)	NPY Y1 blocker 27.3 | NPY-Y1 ant conf inactive | NPY-Y2 antag ct inactive
O=C(c1ccccc1)N1CCN(C(=O)c2ccncc2)CC1	none
CC1CC1C(=O)Nc1nc(-c2ccc(Cl)s2)cs1 (stereo not given)	NPY Y1 blocker 25.0 (no result: NPY Y2 blocker) | NPY-Y1 ant conf inactive | NPY-Y2 antag ct inactive
O=C(COc1ncnc2ccccc12)Nc1ccccc1[N+](=O)[O-]	none (no result: NPY Y2 blocker)
O=c1c2ccccc2[nH]c2ccccc12	none
Clc1ccc(-c2csc(=Nc3cccnc3)n2CCCn2ccnc2)cc1Cl	NPY Y1 blocker 29 | NPY-Y1 ant conf inactive | NPY-Y2 antag ct inactive
CC(=O)NCC1=C(NC(C)=O)C2CC1C(C)(C)C2C (stereo not given)	none
Cc1cccc(NC(=S)c2nc3ccccc3s2)c1	none
CC(OC(=O)c1cc(-c2cccnc2)nc2ccccc12)C(=O)Nc1ccc2ccccc2c1 (stereo not given)	none
Cc1c(N/N=C(\C#N)C(=O)c2ccc(Cl)cc2)c(=O)n(-c2ccccc2)n1C	none
CN1CCC(Oc2ccccc2Sc2ccc(C(F)(F)F)cc2)CC1	NPY Y1 blocker 30 | NPY-Y1 ant conf inactive | NPY-Y2 antag ct inactive
N=C1C(c2nc3ccccc3s2)=C(O)CN1NC(=O)c1c[nH]c2ccccc12	NPY Y1 blocker 28 (no result: NPY Y2 blocker) | NPY-Y1 ant conf 26 | NPY-Y2 antag ct 28
Cc1c(Cl)cccc1NC(=O)CNC(=O)c1ccccc1F	none
COc1ccc(OC)c(CN2CCC(CO)(CCOc3ccccc3)CC2)c1	none (no result: NPY Y2 blocker)
Cc1onc(-c2ccccc2)c1NC(=O)Nc1c(-c2ccccc2)noc1C	NPY Y1 blocker 30 (no result: NPY Y2 blocker) | NPY-Y1 ant conf inactive | NPY-Y2 antag ct inactive
Cc1ccc(CNC(=O)CCc2nc(-c3cccs3)no2)cc1	NPY Y1 blocker 21 | NPY-Y1 ant conf inactive | NPY-Y2 antag ct inactive
CCOC(=O)Cn1c(=O)oc2cc(S(=O)(=O)NCc3ccccn3)ccc21	none
CCCC(c1nnnn1Cc1cccs1)N1CCN(C2CCCC2)CC1 (stereo not given)	NPY Y1 blocker 25 | NPY-Y1 ant conf inactive | NPY-Y2 antag ct inactive
CN(C)C(=O)COC(=O)c1ccccc1Nc1ccc(SC(F)F)cc1	none
Cc1nc(NCCc2ccccc2F)c(C#N)c(C)c1[N+](=O)[O-]	NPY Y1 blocker 29 | NPY-Y1 ant conf inactive | NPY-Y2 antag ct inactive
Cc1ccc(CNc2ccc(Cl)cc2[N+](=O)[O-])cc1	NPY Y1 blocker 24 | NPY-Y1 ant conf inactive | NPY-Y2 antag ct inactive
COc1cc(-c2noc(C)n2)cc(OC)c1OC	none (no result: NPY Y1 blocker, NPY Y2 blocker)
CCOc1ccccc1NC(=O)c1ccccc1-c1nc(-c2ccccc2OC)no1	NPY Y1 blocker 43 | NPY-Y1 ant conf 24 | NPY-Y2 antag ct 23
CCc1ccc(S(=O)(=O)c2n[nH]n3c2nc(=O)c2ccccc23)cc1	NPY Y1 blocker 24 | NPY-Y1 ant conf inactive | NPY-Y2 antag ct inactive
NC(=O)C1CCN(S(=O)(=O)Cc2ccccc2Cl)CC1	none (no result: NPY Y2 blocker)
Cc1[nH]c2ccccc2c1/C=N/NC(N)=S	none (no result: NPY Y1 blocker, NPY Y2 blocker)
CC(C)NS(=O)(=O)c1ccc(CCC(=O)Nc2ccc3c(c2)OCO3)cc1	none
CCOc1ccccc1NC(=O)C1C2C=CC(C2)C1C(=O)O (stereo not given)	none
CCCC(c1nnnn1Cc1ccco1)N1CCN(C2CCCC2)CC1 (stereo not given)	NPY Y1 blocker 22 | NPY-Y1 ant conf inactive | NPY-Y2 antag ct inactive
CC(C)CCN1CCN(Cc2cccc3nonc23)CC1CCO (stereo not given)	none (no result: NPY Y2 blocker)
